Experimental data from ChEMBL document CHEMBL4270526, “A novel NAE/UAE dual inhibitor LP0040 blocks neddylation and ubiquitination leading to growth inhibition and apoptosis of cancer cells” (Eur J Med Chem, 2018).
Activity calls are given as the source filed them. The rule behind the calls is not given here.

Tests used:
HCT-116 = experiment: Antiproliferative activity against human HCT116 cells after 48 hrs by CCK8 assay; type: functional, cell-based; details: HCT-116, 48 h
Procedure, shortened: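 Cells seeded at 6 × 10^3 cells/well and left 12 h at 37 °C, 5% CO2. Medium then replaced with serial compound dilutions, bortezomib as positive control. After 48 h, CCK-8 added for 4 h and absorbance read at 450 nm. Three repeats; IC50 from normalized nonlinear regression of inhibition curves.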

[1] = Hemolytic activity against rabbit erythrocytes assessed as hemolysis at 100 uM measured after 1 hr; type: ADME, cell-based, Oryctolagus cuniculus, Erythrocyte; details: read-out: Activity
Procedure, shortened: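 Rabbit erythrocytes pelleted at 3000 rpm for 10 min, washed twice and resuspended in PBS. Mixed 1:1 with 200 μM compound solution in PBS, 1 h at 37 °C. PBS served as 0% and 1% Triton X-100 as 100% hemolysis. After centrifugation, supernatant hemoglobin read at 540 nm; % hemolysis calculated relative to the Triton and PBS controls.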

[2] = Antiproliferative activity against HEK293T cells after 48 hrs by CCK8 assay; type: cell-based, HEK-293T; details: human, read-out: LC50
[3] = Selectivity index, ratio of IC50 for HEK293T cells to IC50 for human AGS cells; type: toxicity; details: HEK293T cells versus AGS cells, read-out: Ratio IC50
[4] = Selectivity index, ratio of IC50 for HUVEC to IC50 for human AGS cells; type: toxicity; details: HUVEC versus AGS cells, read-out: Ratio IC50
[5] = biological target: T1, NEDD8 activating enzyme (Homo sapiens) (UniProt Q8TBC4+Q13564); experiment: Inhibition of recombinant human NAE assessed as reduction in Ubc12-NEDD8 conjugation level pretreated for 10 mins followed by Mg2+ and ATP addition measured after 60 mins by Western blot analysis; type: protein-complex assay
Procedure, shortened: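 Cell-free assay with recombinant human NAE 2.5 µM, NEDD8 250 µM and E2 Ubc12 50 µM (stock concentrations) plus inhibitor, preincubated 10 min at 37 °C. Reaction started with 10 mM Mg2+/ATP (stock), run 60 min at 37 °C, quenched with EDTA. Non-reducing 15% SDS-PAGE, Ubc12-NEDD8 thioester detected by western blot. No-ATP negative control.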

[6] = biological target: T1, NEDD8 activating enzyme (Homo sapiens); experiment: Inhibition of NAE in human AGS cells assessed as reduction in Uba3-NEDD8 conjugation level after 24 hrs by Western blot analysis; type: cell-based
Procedure, shortened: (§1)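 AGS cells given 2, 4, 6, 8 or 10 μM compound or 0.1% DMSO for 24 h, washed in ice-cold PBS and lysed in RIPA on ice. Equal protein loads run by SDS-PAGE: non-reducing for NEDD8/SUMO/Ub conjugates, reducing for p27, NRF2, CDT1 and cleaved caspase-3. Blotted to PVDF with primary antibody overnight at 4 °C and HRP secondary, ECL detection, densitometry. Three repeats.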

[7] = biological target: T1, NEDD8 activating enzyme (Homo sapiens); experiment: Inhibition of NAE in human AGS cells assessed as reduction in Ubc12-NEDD8 conjugation level after 24 hrs by Western blot analysis; type: cell-based; procedure, shortened: as §1
[8] = biological target: T1, NEDD8 activating enzyme (Homo sapiens); experiment: Inhibition of NAE in human AGS cells assessed as reduction in Cullins-NEDD8 conjugation level after 24 hrs by Western blot analysis; type: cell-based; procedure, shortened: as §1
[9] = biological target: T1, NEDD8 activating enzyme (Homo sapiens); experiment: Inhibition of NAE-mediated CRL neddylation in human AGS cells assessed as increase in CDT1 level up to 10 uM after 24 hrs by Western blot analysis; type: cell-based; procedure, shortened: as §1
[10] = biological target: T1, NEDD8 activating enzyme (Homo sapiens); experiment: Inhibition of NAE-mediated CRL neddylation in human AGS cells assessed as increase in p27 level up to 10 uM after 24 hrs by Western blot analysis; type: cell-based; procedure, shortened: as §1
[11] = biological target: T1, NEDD8 activating enzyme (Homo sapiens); experiment: Inhibition of NAE-mediated CRL neddylation in human AGS cells assessed as increase in NRF2 level up to 10 uM after 24 hrs by Western blot analysis; type: cell-based; procedure, shortened: as §1
[12] = biological target: Serine/threonine-protein kinase B-raf (Homo sapiens) (UniProt P15056); experiment: Inhibition of B-raf (unknown origin) at 30 uM relative to control
Serine/threonine-protein kinase B-raf (Homo sapiens), sequence (P15056 whole entry): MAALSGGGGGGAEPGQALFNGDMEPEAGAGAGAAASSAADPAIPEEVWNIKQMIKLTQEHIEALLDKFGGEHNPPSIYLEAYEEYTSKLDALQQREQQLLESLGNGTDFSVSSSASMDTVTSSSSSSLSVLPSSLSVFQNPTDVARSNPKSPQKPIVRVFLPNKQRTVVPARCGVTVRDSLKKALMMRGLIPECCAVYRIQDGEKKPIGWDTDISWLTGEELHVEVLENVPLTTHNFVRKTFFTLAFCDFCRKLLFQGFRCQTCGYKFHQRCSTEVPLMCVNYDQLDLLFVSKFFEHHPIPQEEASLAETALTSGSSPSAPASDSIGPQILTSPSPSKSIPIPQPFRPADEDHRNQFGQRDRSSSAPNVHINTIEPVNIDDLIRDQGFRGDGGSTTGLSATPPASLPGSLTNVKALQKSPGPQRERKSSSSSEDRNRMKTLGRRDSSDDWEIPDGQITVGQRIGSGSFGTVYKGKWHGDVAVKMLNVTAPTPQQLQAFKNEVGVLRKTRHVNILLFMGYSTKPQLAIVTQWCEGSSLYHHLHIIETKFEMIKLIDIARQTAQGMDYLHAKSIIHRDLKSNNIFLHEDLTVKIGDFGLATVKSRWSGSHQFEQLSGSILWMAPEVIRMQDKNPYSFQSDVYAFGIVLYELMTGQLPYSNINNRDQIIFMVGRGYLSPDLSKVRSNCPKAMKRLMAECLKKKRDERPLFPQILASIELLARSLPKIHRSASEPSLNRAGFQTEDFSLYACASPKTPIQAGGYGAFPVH

[13] = biological target: Tyrosine-protein kinase Lck (Homo sapiens) (UniProt P06239); experiment: Inhibition of LCK (unknown origin) at 30 uM relative to control
Tyrosine-protein kinase Lck (Homo sapiens), sequence (P06239 2-509 limits assumed): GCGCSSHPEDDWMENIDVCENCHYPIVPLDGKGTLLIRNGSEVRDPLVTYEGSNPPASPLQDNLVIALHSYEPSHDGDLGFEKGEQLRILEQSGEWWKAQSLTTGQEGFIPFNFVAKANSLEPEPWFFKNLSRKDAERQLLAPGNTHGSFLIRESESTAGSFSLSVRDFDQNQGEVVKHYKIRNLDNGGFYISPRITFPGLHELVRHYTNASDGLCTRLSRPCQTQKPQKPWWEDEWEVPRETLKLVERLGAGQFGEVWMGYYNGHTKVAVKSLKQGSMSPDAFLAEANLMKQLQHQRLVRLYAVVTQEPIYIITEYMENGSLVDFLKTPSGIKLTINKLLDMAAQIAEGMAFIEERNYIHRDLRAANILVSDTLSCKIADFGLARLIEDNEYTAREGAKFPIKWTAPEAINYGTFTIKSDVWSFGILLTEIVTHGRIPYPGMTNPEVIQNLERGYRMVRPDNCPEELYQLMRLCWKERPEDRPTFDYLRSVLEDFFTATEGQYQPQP

[14] = biological target: Epidermal growth factor receptor (Homo sapiens) (UniProt P00533); experiment: Inhibition of EGFR (unknown origin) at 30 uM relative to control
Epidermal growth factor receptor (Homo sapiens), sequence (P00533 whole entry): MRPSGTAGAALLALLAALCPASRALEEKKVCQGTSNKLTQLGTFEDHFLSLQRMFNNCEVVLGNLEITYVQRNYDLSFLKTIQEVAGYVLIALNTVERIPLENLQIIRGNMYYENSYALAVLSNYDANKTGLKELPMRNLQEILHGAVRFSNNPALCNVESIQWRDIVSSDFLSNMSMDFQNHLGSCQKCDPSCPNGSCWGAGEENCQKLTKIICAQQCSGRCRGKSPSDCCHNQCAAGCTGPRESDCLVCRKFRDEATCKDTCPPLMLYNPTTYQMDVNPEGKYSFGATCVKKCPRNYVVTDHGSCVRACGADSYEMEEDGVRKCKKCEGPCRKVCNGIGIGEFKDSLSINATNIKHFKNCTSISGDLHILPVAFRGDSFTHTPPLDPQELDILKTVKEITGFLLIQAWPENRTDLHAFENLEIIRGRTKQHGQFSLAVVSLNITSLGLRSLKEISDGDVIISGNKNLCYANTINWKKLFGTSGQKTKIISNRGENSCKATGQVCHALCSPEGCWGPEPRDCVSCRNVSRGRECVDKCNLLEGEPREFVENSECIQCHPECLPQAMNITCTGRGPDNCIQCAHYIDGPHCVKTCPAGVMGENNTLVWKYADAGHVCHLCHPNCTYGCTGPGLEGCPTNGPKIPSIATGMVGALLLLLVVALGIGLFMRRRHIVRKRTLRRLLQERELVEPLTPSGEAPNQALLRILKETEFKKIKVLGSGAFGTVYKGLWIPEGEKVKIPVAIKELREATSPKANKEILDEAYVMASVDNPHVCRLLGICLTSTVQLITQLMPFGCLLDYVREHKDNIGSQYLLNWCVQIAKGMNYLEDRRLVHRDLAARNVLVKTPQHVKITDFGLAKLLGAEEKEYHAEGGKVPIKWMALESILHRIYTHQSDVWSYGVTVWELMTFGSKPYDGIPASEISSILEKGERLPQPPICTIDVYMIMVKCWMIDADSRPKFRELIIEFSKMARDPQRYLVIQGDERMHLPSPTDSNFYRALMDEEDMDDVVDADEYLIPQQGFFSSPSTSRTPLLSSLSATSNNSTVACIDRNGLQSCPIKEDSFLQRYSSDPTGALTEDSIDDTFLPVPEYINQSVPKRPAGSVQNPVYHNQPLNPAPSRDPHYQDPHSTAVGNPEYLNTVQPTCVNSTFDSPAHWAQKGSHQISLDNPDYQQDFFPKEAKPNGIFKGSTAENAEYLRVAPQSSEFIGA

AGS [15] = experiment: Induction of apoptosis in human AGS cells assessed as early apoptotic cells at 4 uM after 36 hrs by Annexin-V-FITC/propidium iodide staining based flow cytometry (reference value: 4.44%); type: functional
AGS [16] = experiment: Induction of apoptosis in human AGS cells assessed as late apoptotic cells at 6 uM after 36 hrs by Annexin-V-FITC/propidium iodide staining based flow cytometry (reference value: 1.71%); type: functional
AGS [17] = experiment: Induction of apoptosis in human AGS cells assessed as necrotic cells at 6 uM after 36 hrs by Annexin-V-FITC/propidium iodide staining based flow cytometry (reference value: 1.01%); type: functional
AGS [18] = experiment: Induction of apoptosis in human AGS cells assessed as early apoptotic cells at 10 uM after 36 hrs by Annexin-V-FITC/propidium iodide staining based flow cytometry (reference value: 4.44%); type: functional
AGS [19] = experiment: Induction of apoptosis in human AGS cells assessed as late apoptotic cells at 10 uM after 36 hrs by Annexin-V-FITC/propidium iodide staining based flow cytometry (reference value: 1.71%); type: functional
AGS [20] = experiment: Induction of apoptosis in human AGS cells after 36 hrs by Annexin-V-FITC/propidium iodide staining based flow cytometry; type: functional, cell-based
AGS [21] = experiment: Induction of apoptosis in human AGS cells assessed as increase in cleaved caspase-3 level up to 10 uM after 24 hrs by Western blot analysis; type: functional, cell-based; procedure, shortened: as §1
AGS [22] = experiment: Cell cycle arrest in human AGS cells assessed as accumulation at G1 phase at 4 uM after 4 to 48 hrs by propidium iodide staining based flow cytometry (reference value: 22.82%); type: functional
Procedure, shortened: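 AGS cells seeded at 1 × 10^5/well and attached 24 h at 37 °C, 5% CO2. Exposed to 4 μM compound for varying times, then fixed in 70% ethanol at −20 °C overnight. Stained with PI/RNase buffer 15–20 min in the dark; 20000 cells per sample read by flow cytometry (488 nm excitation, FL-3 630 nm). Three repeats.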

AGS [23] = experiment: Synergistic antiproliferative activity against human AGS cells assessed as combination index constant at 1.5 uM after 48 hrs in presence of 5 nM BTZ by CCK8 assay; type: functional
Procedure, shortened: (§2)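 AGS cells at 6×10^3/well attached for 12 h, then exposed for 48 h to compound, bortezomib, or both at set concentrations. CCK-8 added for 4 h, then OD read at 450 nm. Inhibition rates E used for q = E(combo)/(E1+E2−E1×E2). Triplicate experiments.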

AGS [24] = experiment: Synergistic antiproliferative activity against human AGS cells assessed as combination index constant at 1.5 uM after 48 hrs in presence of 7.5 nM BTZ by CCK8 assay; type: functional; procedure, shortened: as §2
AGS [25] = experiment: Synergistic antiproliferative activity against human AGS cells assessed as combination index constant at 1 uM after 48 hrs in presence of 10 nM BTZ by CCK8 assay; type: functional; procedure, shortened: as §2
AGS [26] = experiment: Synergistic antiproliferative activity against human AGS cells assessed as combination index constant at 1.25 uM after 48 hrs in presence of 10 nM BTZ by CCK8 assay; type: functional; procedure, shortened: as §2

O=c1cc(-c2ccc(-c3ccccc3)cc2)c2ccc(N3CCC(NCCc4ccccc4)CC3)cc2o1
IC50 (HCT-116): 1.33 µM
hemolysis at 1 h, 100 µM [1]: < 10%
CC50 at 48 h [2]: 12.9 µM
selectivity ratio [3]: 14 to 18
selectivity ratio [4]: 14 to 18
inhibition [5]: Dose-dependent effect
inhibition [6]: Dose-dependent effect
inhibition [7]: Dose-dependent effect
inhibition [8]: Dose-dependent effect
inhibition [9]: Active
inhibition [10]: Active
inhibition [11]: Active
inhibition [12]: 1.75%
inhibition [13]: -2.51%
inhibition [14]: 2.77%
Activity (AGS [15]): 7.77%
Activity (AGS [16]): 35.77%
Activity (AGS [17]): 3.33%
Activity (AGS [18]): 38.71%
Activity (AGS [19]): 44.73%
Activity (AGS [20]): Dose-dependent effect
Activity (AGS [21]): Active
Activity (AGS [22]): 48.88%
CI (AGS [23]): 1.15
CI (AGS [24]): 1.05
CI (AGS [25]): 1.14
CI (AGS [26]): 1.75
